According to ChEMBL document CHEMBL1932929, “Lead optimization of 2-(piperidin-3-yl)-1H-benzimidazoles: identification of 2-morpholin- and 2-thiomorpholin-2-yl-1H-benzimidazoles as selective and CNS penetrating H₁-antihistamines for insomnia” (Bioorg Med Chem Lett, 2012):

Assays:
[1] = Dissociation constant, pKa of the compound; format: physicochemical
In short: (§1)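 Calculated values, not experimentally measured.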

[2] = Lipophilicity, log P of the compound; format: physicochemical; conditions: octanol/water; in short: as §1
[3] = Drug uptake in brain of Sprague-Dawley rat at 10 mg/kg, po measured after 4 hrs; format: ADME, organism-based; set-up: dose 10 mg/kg, route oral; conditions: read-out: Drug uptake
[4] = Drug uptake in brain of Sprague-Dawley rat at 30 mg/kg, po measured after 4 hrs; format: ADME, organism-based; set-up: dose 30 mg/kg, route oral; conditions: read-out: Drug uptake
In short: (§2)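 Single oral dose to Sprague Dawley rats; plasma and brain levels measured at 4 h; brain/plasma ratio taken from these 4 h levels.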

[5] = Drug uptake in plasma of Sprague-Dawley rat at 30 mg/kg, po measured after 4 hrs; format: ADME, organism-based; set-up: dose 30 mg/kg, route oral; conditions: read-out: Drug uptake; in short: as §2
[6] = Ratio drug uptake in brain to plasma of Sprague-Dawley rat at 30 mg/kg, po measured after 4 hrs; format: ADME, organism-based; set-up: dose 30 mg/kg, route oral; conditions: read-out: BPR; in short: as §2

Row | SMILES | pKa [1] | logP [2] | further results
1 | Cc1ccc(Cn2c(C3CNCCO3)nc3ccccc32)cc1C (single isomer, unassigned; (+)) | 7.4 | 3.4 | 
2 | CN(CC1CCOCC1)C1CCN(c2nc3ccccc3n2Cc2ccc(F)cc2)CC1 |  |  | concentration at 4 h [3]: 94 ng/g
3 | Cc1ccc(Cn2c([C@@H]3CNCCS3)nc3ccccc32)cc1C | 7.5 | 3.3 | 
4 | COc1ccc(Cn2c([C@H]3CNCCS3)nc3ccccc32)cc1 |  |  | concentration at 4 h [4]: 380 ng/g; concentration at 4 h [5]: 260 ng/mL; Kp at 4 h [6]: 1.4
